What was measured:
[1] = biological target: T1, 5-hydroxytryptamine receptor 1A (Rattus norvegicus, UniProt P19327); assay: Binding affinity against 5-hydroxytryptamine 1A receptor of rat was determined using [3H]8-OH-DPAT in binding assay
T1 sequence (P19327 whole entry): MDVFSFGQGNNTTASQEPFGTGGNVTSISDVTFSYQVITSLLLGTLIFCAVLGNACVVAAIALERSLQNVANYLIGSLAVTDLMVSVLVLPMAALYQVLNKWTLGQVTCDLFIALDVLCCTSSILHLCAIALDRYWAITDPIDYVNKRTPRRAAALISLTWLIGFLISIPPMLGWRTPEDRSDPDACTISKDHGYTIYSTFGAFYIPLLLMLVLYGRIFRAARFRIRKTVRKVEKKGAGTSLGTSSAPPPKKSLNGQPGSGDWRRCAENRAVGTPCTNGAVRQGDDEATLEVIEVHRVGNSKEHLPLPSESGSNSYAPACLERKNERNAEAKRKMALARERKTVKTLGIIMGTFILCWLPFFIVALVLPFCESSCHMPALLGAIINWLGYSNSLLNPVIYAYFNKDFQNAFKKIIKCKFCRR
In short: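 Rat (male Sprague-Dawley) cerebral cortex membranes, washed 4 times with a 10 min 37 °C preincubation, 10 mg wet tissue/mL. 1 nM [3H]-8-OH-DPAT in 50 mM Tris, 3 mM CaCl2, pargyline, pH 7.4; 15 min, 37 °C; filtration on PEI-treated GF/B filters, scintillation counting. Nonspecific binding with 10 µM 5-HT. IC50 read graphically and converted to apparent Ki (Cheng-Prusoff).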

[2] = biological target: 5-hydroxytryptamine receptor 1B (Rattus norvegicus, UniProt P28564); assay: Binding affinity towards 5-hydroxytryptamine 1B receptor in rat was determined using 50 uL of [125I]ICYP in binding assay
5-hydroxytryptamine receptor 1B, sequence (P28564 whole entry): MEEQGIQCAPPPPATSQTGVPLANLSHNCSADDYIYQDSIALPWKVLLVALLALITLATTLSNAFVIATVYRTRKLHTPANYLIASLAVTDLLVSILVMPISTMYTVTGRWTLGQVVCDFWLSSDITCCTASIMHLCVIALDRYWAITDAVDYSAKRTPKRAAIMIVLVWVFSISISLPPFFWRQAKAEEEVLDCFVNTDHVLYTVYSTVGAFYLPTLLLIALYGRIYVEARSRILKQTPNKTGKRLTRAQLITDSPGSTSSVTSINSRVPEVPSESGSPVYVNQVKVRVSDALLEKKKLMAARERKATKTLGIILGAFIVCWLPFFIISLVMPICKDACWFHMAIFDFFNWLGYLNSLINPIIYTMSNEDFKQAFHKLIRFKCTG
In short: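 [125I]ICYP at 150 pM final, in Tris/CaCl2/pargyline medium with 60 µM (-)-isoproterenol to block β-adrenergic sites. 15 min at 37 °C; ice-cold phosphate dilution, GF/B filtration, gamma counting. Nonspecific binding with 10 µM 5-HT.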

[3] = biological target: Serotonin 2 (5-HT2) receptor (Rattus norvegicus, UniProt P30994+P08909+P14842); assay: Binding affinity towards serotonin 5-hydroxytryptamine 2 receptor of rat determined using 0.5 nM of [3H]ketanserin in binding assay; format: protein assay
In short: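 0.5 nM [3H]ketanserin in the same buffer, no CaCl2 or pargyline; 15 min at 37 °C; filtration and scintillation counting. Nonspecific binding with 10 µM methysergide. IC50 read graphically and converted to apparent Ki (Cheng-Prusoff).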

[4] = biological target: T2, Adrenergic receptor alpha-1 (Rattus norvegicus, UniProt P15823+P23944+P43140); assay: Binding affinity against alpha-1 adrenergic receptor of rat was determined using 0.5 nM of [3H]WB-4101 in binding assay; format: protein assay
T2 sequence (P15823 whole entry): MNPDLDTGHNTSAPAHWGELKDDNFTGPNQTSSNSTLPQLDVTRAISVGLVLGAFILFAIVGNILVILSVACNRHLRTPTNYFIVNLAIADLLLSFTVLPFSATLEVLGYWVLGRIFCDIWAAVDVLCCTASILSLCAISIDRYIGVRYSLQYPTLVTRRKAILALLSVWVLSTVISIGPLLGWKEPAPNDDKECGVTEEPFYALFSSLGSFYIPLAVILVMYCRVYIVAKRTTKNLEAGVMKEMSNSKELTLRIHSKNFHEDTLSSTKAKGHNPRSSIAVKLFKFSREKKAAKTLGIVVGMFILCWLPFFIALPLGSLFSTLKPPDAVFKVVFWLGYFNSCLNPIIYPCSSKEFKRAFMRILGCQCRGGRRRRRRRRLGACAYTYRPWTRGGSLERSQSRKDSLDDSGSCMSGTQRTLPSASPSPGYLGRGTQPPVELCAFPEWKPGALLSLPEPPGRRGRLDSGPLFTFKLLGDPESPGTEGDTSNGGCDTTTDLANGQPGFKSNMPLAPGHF
T2 sequence (P23944 whole entry): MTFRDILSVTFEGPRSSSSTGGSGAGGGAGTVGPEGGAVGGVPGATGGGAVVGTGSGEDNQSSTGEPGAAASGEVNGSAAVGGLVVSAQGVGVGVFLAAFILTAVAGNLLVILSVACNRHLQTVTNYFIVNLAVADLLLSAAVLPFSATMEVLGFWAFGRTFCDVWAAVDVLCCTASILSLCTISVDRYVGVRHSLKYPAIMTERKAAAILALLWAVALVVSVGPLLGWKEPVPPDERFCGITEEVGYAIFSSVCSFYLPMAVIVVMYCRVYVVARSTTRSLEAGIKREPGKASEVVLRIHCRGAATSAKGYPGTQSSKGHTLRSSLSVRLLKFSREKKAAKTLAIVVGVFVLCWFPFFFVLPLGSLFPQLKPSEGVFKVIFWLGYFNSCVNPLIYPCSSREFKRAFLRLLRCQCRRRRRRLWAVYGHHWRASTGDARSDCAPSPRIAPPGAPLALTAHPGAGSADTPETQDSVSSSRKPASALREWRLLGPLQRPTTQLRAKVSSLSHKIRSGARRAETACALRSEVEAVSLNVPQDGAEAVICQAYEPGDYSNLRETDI
T2 sequence (P43140 whole entry): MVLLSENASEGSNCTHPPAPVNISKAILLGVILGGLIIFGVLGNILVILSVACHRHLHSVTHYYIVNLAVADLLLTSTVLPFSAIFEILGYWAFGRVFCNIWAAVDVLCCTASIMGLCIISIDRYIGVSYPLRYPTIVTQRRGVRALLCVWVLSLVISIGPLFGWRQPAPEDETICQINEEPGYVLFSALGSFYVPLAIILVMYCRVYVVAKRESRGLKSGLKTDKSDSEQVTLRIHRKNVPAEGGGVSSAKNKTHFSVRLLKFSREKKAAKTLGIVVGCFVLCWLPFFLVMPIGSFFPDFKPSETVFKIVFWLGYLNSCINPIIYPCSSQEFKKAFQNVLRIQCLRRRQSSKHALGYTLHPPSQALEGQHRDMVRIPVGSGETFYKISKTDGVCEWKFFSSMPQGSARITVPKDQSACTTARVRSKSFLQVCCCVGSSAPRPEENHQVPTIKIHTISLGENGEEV
In short: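 Washed rat cerebral cortex membranes at 10 mg wet tissue/mL, under the 8-OH-DPAT assay conditions (Tris/CaCl2/pargyline, pH 7.4, 15 min, 37 °C, filtration). Final [3H]WB4101 0.5 nM, with 1 µM 5-HT added to mask 5-HT1A sites. Nonspecific binding with 1 µM prazosin. Apparent Ki from graphical IC50 via Cheng-Prusoff.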

[5] = biological target: D(2) dopamine receptor (Rattus norvegicus, UniProt P61169); assay: Binding affinity against Dopamine receptor D2 of rat was determined using 2 nM of [3H]sulpiride in binding assay
D(2) dopamine receptor, sequence (P61169 whole entry): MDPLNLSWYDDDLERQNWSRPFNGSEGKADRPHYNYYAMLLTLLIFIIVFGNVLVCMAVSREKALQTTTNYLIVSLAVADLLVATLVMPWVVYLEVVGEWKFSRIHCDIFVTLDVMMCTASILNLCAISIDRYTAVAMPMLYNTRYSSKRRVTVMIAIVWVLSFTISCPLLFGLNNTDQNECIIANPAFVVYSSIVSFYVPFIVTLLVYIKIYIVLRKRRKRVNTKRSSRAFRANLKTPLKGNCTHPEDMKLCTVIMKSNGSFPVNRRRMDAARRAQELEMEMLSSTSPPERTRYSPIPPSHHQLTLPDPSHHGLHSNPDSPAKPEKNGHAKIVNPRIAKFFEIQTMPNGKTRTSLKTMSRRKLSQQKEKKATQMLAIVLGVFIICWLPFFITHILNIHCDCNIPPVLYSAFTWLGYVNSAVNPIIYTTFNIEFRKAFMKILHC
In short: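 Striatal membranes from male Sprague-Dawley rats in Tris buffer with 108 mM NaCl, 4.7 mM KCl, 1.3 mM CaCl2, pH 7.4, 4 mg wet tissue/mL. Final [3H]sulpiride 2 nM; incubated 20 min at 37 °C, then vacuum filtration. Specific binding defined with 1 µM spiperone. IC50 read graphically and converted to apparent Ki (Cheng-Prusoff).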

SMILES | Ki [1] | Ki [2] | Ki [3] | Ki [4] | Ki [5]
O=C1NCN(c2ccccc2)C12CCN(CC1COc3ccccc3O1)CC2 (stereo in doubt; (+)) [SPIROXATRINE] | 21 nM | > 10000 nM | 858 nM | 1050 nM | 1.45 nM
O=C1NCN(c2ccccc2)C12CCN(CC1COc3ccccc3O1)CC2 (stereo in doubt; (-)) [SPIROXATRINE] | 1.9 nM | > 10000 nM | 113 nM | 149 nM | 0.22 nM

Source: ChEMBL document CHEMBL1123980, “Serotonergic properties of spiroxatrine enantiomers” (J Med Chem, 1988)
